# Measurements taken from ChEMBL document CHEMBL1143981, “Exploring the potential of 3'-O-carboxy esters of thymidine as inhibitors of ribonuclease A and angiogenin” (Bioorg Med Chem, 2008).
# pIC50, pKi: −log10 of the molar value. Activity calls are given as the source filed them. The calls are words filed in the database; no cut-off is given here.
# How the values were obtained:
# [1] = biological target: Ribonuclease pancreatic; assay: Activity at RNase A
# In short: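 Spectrophotometric kinetics with 2',3'-cCMP substrate in oligo(vinylsulfonic acid)-free 0.1 M Mes–NaOH, pH 6.0, with 0.1 M NaCl. RNase A was at 10 µM. Substrate ranged 0.14–0.28 mM with inhibitor 0–6.7 µM, or 0.13–0.25 mM with inhibitor 0–62 µM, depending on compound. Inhibition constants came from initial velocities via Eadie–Hofstee plots (V vs V/[S]), using the slopes.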
# [2] = biological target: T1, Ribonuclease pancreatic (Homo sapiens) (UniProt P07998); assay: Inhibition of RNase A assessed as tRNA degradation by agarose-gel based assay
# T1 sequence (whole entry): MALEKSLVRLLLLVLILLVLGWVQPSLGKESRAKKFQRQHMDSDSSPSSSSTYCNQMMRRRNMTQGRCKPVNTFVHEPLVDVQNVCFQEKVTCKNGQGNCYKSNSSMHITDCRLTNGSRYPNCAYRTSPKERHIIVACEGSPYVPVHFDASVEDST
# In short: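 RNase A (0.66 µM solution) was preincubated 6 h with 1.5 mM inhibitor solution, 50 µl total. An aliquot was then mixed with yeast tRNA (5.0 mg/ml, freshly dissolved in RNase-free water) for 30 min. Samples ran on 1.1% agarose, and undegraded tRNA was visualized by ethidium bromide staining under UV.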
# [3] = Inhibition of RNase A by precipitation assay
# In short: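 Yeast tRNA substrate (0.1 mg) in 0.1 M Tris–HCl, pH 7.5, with 5 mM EDTA and 10 µg HSA, 50 µl final. Enzyme (0.2 µM solution) was preincubated with inhibitor (225 µM solution) before addition. Reaction ran at 37 °C for 30 min. It was quenched with ice-cold 1.14 N perchloric acid containing 6 mM uranyl acetate, held on ice 30 min, then centrifuged at 4 °C.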
smiles,measurement,setting,value
CC(=O)O[C@H]1C[C@H](n2cc(C)c(=O)[nH]c2=O)O[C@@H]1CO,pKi,[1],4.38
same,Activity,[2],Active
same,pIC50,[3],3.71
Nc1ccn([C@@H]2O[C@H](CO)[C@@H](OP(=O)(O)O)[C@H]2O)c(=O)n1,pKi,[1],3.99
same,Activity,[2],Active
same,pIC50,[3],3.51
Cc1cn([C@H]2C[C@H](OC(=O)c3ccccc3)[C@@H](CO)O2)c(=O)[nH]c1=O,pKi,[1],4.02
same,Activity,[2],Active
same,pIC50,[3],3.47
Cc1cn([C@H]2C[C@H](OP(=O)(O)O)[C@@H](CO)O2)c(=O)[nH]c1=O,pKi,[1],4.88
same,pIC50,[3],3.78
